Measured values pooled from the literature.
Lines come from different studies, so protocols differ.
Target: Serine/threonine-protein kinase PLK3 (PLK3, Homo sapiens, UniProt Q9H4B4)

The remaining binding of `c1cncc(-c2cccc(Nc3nccc(NC4CCCCC4)n3)c2)c1` is reported as 78% (binding; competition with immobilised ligand; 10 µM).
With `COc1ccnn2ncc(-c3ccnc(N(C)C)n3)c12` the remaining binding was 75% (binding; 1 µM).
`Cc1cnc(Nc2ccc(C(=O)N3CCC(N4CCCC4)CC3)cc2)nc1-c1cc2ccccc2s1` gave a remaining binding of 42% (binding; competition with immobilised ligand; 1 µM).
With `N#Cc1ccccc1CSc1nnc2c(n1)[nH]c1ccccc12` the remaining binding was 100% (binding; competition with immobilised ligand; 10 µM).
For `C[C@@H]1CN(c2cc(-c3n[nH]c4ccc(OC5(C)CC5)cc34)ncn2)C[C@H](C)O1`, the remaining binding was 84% (cell-free assay; competition with immobilised ligand; 0.1 µM).
The remaining binding of `O=C(c1ccc(Nc2ncc(Cl)c(-c3ccc(Cl)s3)n2)cc1)N1CCC(N2CCCC2)CC1` is reported as 31% (binding; competition with immobilised ligand; 1 µM).
`C=CC(=O)N1CCC(C(=O)NCC(=O)N2CCN(c3nc(-c4cnc(N)nc4C(F)F)nc(N4CCOCC4)n3)CC2)CC1` has a remaining binding of 58% (binding; competition with immobilised ligand; 1 µM).
With `O=C(NCC1CCOCC1)c1n[nH]cc1NC(=O)c1c(F)cccc1F` the remaining binding was 89% (binding; competition with immobilised ligand; 1 µM).
The remaining binding of `C[C@H]1CCN(c2nccc(-c3cnn4ncccc34)n2)C1` is reported as 75% (binding; 1 µM).
`O=C(O)c1cc(-c2ccc(C3CCNCC3)cc2)c2ccc(-c3ccc(C(F)(F)F)cc3)cc2c1` gave a remaining binding of 100% (cell-free assay; competition with immobilised ligand; 1 µM).
`COc1ncc2cc3ccccc3nc2c1C#N` has a remaining binding of 69% (cell-free assay; competition with immobilised ligand; 5 µM).
With `COCCOc1nc(-c2ccc(Cl)nc2)nc2c1CN(C(=O)c1ncn3ccccc13)CC2` the remaining binding was 100% (cell-free assay; competition with immobilised ligand; 0.1 µM).
The remaining binding of `O=C(c1ccc(Nc2nccc(-c3cc4ccccc4s3)n2)cc1)N1CCC(N2CCCC2)CC1` is reported as 81% (binding; competition with immobilised ligand; 1 µM).
`CC(=O)N1CCC(c2ccc(C(=O)NC3=NCCN3)cc2C(F)(F)F)CC1` gave a remaining binding of 78% (cell-free assay; competition with immobilised ligand; 1 µM).
For `c1cnn2ncc(-c3ccnc(N4CCC45COC5)n3)c2c1`, the remaining binding was 79% (binding; 1 µM).
The remaining binding of `O=C(Nc1cccnn1)N1CC(C/C=C/c2cncc(Oc3ccc(C(F)(F)F)cn3)n2)C1` is reported as 80% (cell-free assay; competition with immobilised ligand; 1 µM).
The remaining binding of `CN(C)c1nccc(-c2cnc3ncccn23)n1` is reported as 66% (binding; 1 µM).
For `C[C@@H](c1ccc(-n2cnc3c(N)ncnc32)cc1)N1CCc2nn(C)c(Cc3ccccc3)c2C1=O`, the remaining binding was 76% (binding; competition with immobilised ligand; 0.1 µM).
For `C[C@@H]1CN(c2ccc3ncc(-c4ccc5[nH]nc(C6CC6)c5c4)n3n2)C[C@H](C)O1`, the remaining binding was 98% (binding; competition with immobilised ligand; 0.5 µM).
The remaining binding of `F[C@@H]1CCN(c2nccc(-c3cnn4ncccc34)n2)C1` is reported as 87% (binding; 1 µM).
The remaining binding of `NS(=O)(=O)c1cc(NC(=O)Cc2ccccc2)ccc1Oc1cccc(Cl)c1` is reported as 87% (cell-free assay; competition with immobilised ligand; 1 µM).
With `COc1cnc(Nc2cccc(S(N)(=O)=O)c2)nc1N1CCN(c2ccccc2)C(=O)C1` the remaining binding was 63% (binding; competition with immobilised ligand; 1 µM).
For `CN([C@@H]1CCc2c(CC(=O)O)c3ccccc3n2C1)S(=O)(=O)c1ccc(F)cc1`, the remaining binding was 85% (cell-free assay; competition with immobilised ligand; 1 µM).
`N[C@@H]1CCN(c2nccc(-c3cnn4ncccc34)n2)C1` gave a remaining binding of 100% (binding; 1 µM).
